From PubChem BioAssay
NF-kB neuron act = compounds increasing NF-kB expression in human neuronal cells | NF-kB reporter expression; active compounds read high | fold change at 12.5 µM | 1.6% of 190,000 active | AID 1239; in the data active = fold change above about 3.3
APP 5'UTR act = activates APP 5'UTR luciferase reporter. 1% of 190,000 active. activation, % at 2 µM. AID 1276. SH-SY5Y APP 5'UTR luciferase reporter, luminescence; zero percent = DMSO vehicle wells;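 active = activation above a set limit, based on mean plus 3 SD of controls, cut at about 140% in these data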
FLuc act counter = affects firefly luciferase, flagging false hits in luciferase stimulation screens | P08659 | ATPlite luciferase biochemical, luminescence, 10 min; 0 = ATP-free wells, 1 = DMSO control | activation factor at 10 µM | 200,000 tested, under 10 active | AID 1027;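 active = luciferase activation factor, scaled between plate controls, of at least 2 with compound at 10 µM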
Target sequence (P08659 whole entry, looked up): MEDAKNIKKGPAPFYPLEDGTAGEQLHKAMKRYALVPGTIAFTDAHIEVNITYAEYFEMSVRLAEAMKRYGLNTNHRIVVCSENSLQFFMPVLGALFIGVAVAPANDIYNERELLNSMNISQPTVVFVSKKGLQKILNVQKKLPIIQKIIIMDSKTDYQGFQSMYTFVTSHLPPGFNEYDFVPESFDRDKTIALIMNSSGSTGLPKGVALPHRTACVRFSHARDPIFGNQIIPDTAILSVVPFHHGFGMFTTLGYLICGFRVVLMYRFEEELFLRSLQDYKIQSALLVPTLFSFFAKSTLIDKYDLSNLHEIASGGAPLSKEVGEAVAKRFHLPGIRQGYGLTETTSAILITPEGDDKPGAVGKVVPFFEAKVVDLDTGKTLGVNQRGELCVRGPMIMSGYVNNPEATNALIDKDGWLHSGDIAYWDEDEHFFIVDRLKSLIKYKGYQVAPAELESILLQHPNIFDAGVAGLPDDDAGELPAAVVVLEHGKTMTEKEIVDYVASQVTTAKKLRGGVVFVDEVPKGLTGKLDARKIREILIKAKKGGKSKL
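Assay system: Luciferase/luciferin reagent mix; Medium: PBS as buffer for the ATP substrate; Dosing: test compounds dosed from 2 mM stocks in 100% DMSO; Times: 10 min, room temperature; Signal: luminescence from luciferase reaction; Read-out: luciferase activation; Controls: No-ATP low control, compound-free enzyme-plus-ATP high control.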
PPC-1+TRAIL kill = PPC-1 cancer cell killing with TRAIL present | cell killing (% activity), % at 4 µM or 5 µM | 0.41% of 220,000 active | PPC-1 cells + TRAIL, ATPLite viability luminescence;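 active = cell killing above 50% in the first pass at 4 µM, then a duplicate retest at 5 µM averaging 50% or more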;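 note: plate controls were cells with TRAIL plus DMSO for no effect and medium-only wells lacking cells for full effect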
FLuc inh counter = Photinus pyralis luciferase inhibition counter-screen | AID 1006 | ATPLite firefly luciferase biochemical luminescence, 10 min | 1.5% of 200,000 active | inhibition, % at 10 µM;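 active = inhibition above about 50% when tested at 10 µM, limit read from the data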
TRAIL sens C8 = caspase-8 TRAIL sensitization | NB7+C8 cells + TRAIL, ATPlite viability luminescence | 1% of 360,000 active | AID 624354 | inhibition (viability loss, TRAIL sensitization), % at 10 µM;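 active = compounds causing at least 50% loss of cell viability in the single-dose screen, relative to plate controls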
Numbers without * were called inactive; nt = no result given. Rows were chosen to be rich in hits. Some 2.2% of all compounds tested hit in one or more screens of this group.

SMILES | NF-kB neuron act | APP 5'UTR act | FLuc act counter | PPC-1+TRAIL kill | FLuc inh counter | TRAIL sens C8
CCCCCCCCCCn1ccc(=N)cc1 | nt | nt | nt | 47 | nt | 55*
CC1=Nc2cc([N+](=O)[O-])ccc2NC(C)(C)C1 | 1.1 | 136* | 0.9 | 22 | 6 | 8
N/C(=N\OC(=O)c1ccc(F)cc1)c1nonc1N | 1.9 | 6 | 0.5 | -7 | 49 | 4
N/C(=N\OC(=O)c1cccc([N+](=O)[O-])c1)c1cccnc1 | 1.5 | -10 | 0.8 | 24 | 22 | 4
CN1OC[C@@H]2CN(Cc3cc(Cl)cc(Cl)c3)[C@H](c3cccc(-c4ccc(C#N)cc4)c3)C[C@@H]21 | nt | nt | nt | nt | nt | 11
COc1cccc(CNc2ncc(Br)cc2Br)c1O | 2 | 44 | 0.9 | -7 | 8 | -6
CSCCC(C(=O)NCc1ccccc1)n1c(-c2ccc3c(c2)CCO3)nc2ccccc21 (centres undefined) | nt | nt | nt | nt | nt | 1
CCOc1ccc(N=Cc2c(O)cc(C)oc2=O)cc1 | 1.1 | 7 | 0.5 | 13 | 53* | -27
CNc1nnc(-c2ccncc2)s1 | 1.1 | 8 | 1 | 6 | -2 | 1
CC(C)Cc1nc2oc3c(Cl)ncnc3c2c2c1CCC2 | 1 | -14 | 1 | 45 | -4 | 85*
CCNC(=O)C1(C)CCCN(C(=O)c2ccc3c(c2)C(C)(C)CCC3(C)C)C1 (centres undefined) | nt | nt | nt | nt | nt | 6
COc1ccc2c(=O)c(-c3ccccc3)coc2c1 | 7.3* | 158* | 0.3 | 33 | 70* | 41
O=C(c1cc(-c2ccc(F)cc2)on1)N1CCCCCC1 | nt | nt | nt | nt | nt | 16
CCCCC[C@@H](C)N1C[C@H](COCc2ccccc2)Oc2cc(N3CC[C@@H](N(C)C)C3)ccc2S1(=O)=O | nt | nt | nt | nt | nt | 77*
O=c1ccnc(S/C=C/c2ccccc2)[nH]1 | 1.4 | 1 | 0.4 | 34 | 63* | 8
C/C(=N\NC(=O)c1ccccc1C)c1cccnc1 | nt | nt | nt | nt | nt | -7
COc1cc(NC(C)CCCN)c2nc(C)ccc2c1Oc1ccc(F)cc1 (centres undefined) | nt | nt | nt | nt | nt | 7
CC(=O)Nc1ccc2nc(-c3ccccc3)cn2c1 | 7.6* | 170* | 0.3 | 47 | 70* | 54*
Clc1ccccc1Nc1nnc(-c2ccncc2)s1 | 4.2* | 160* | 0.2 | 64* | 82* | 60*
CC(C)(C)NCCC(O)c1cc(C(F)(F)F)nc2c(C(F)(F)F)cccc12 (centres undefined) | nt | nt | nt | nt | nt | 91*
Cc1ccc2oc(-c3ccccc3)c(C(=O)O)c(=O)c2c1 | 4* | 166* | 0.9 | 28 | 6 | 57*
COc1ccc(-n2nc(C(=O)NCC(=O)N3CCN(c4ccccn4)CC3)c3ccccc3c2=O)cc1OC | 1 | 1 | 0.6 | 29 | 39 | 13
COCCn1c(C)cc(C(=O)CSc2nc(C)c(C)c(C)n2)c1C | 1 | 5 | 1 | 1 | -2 | -8
O=C(CSC1=NCCS1)N1CCc2ccccc21 | 3.5* | 85 | 0.8 | -6 | 16 | 0
N/C(=N\OC(=O)COc1ccc(Cl)cc1Cl)c1ccccn1 | 5.2* | 78 | 0.5 | 41 | 50 | 54*
SMILES | NF-kB neuron act | APP 5'UTR act | FLuc act counter | PPC-1+TRAIL kill | FLuc inh counter | TRAIL sens C8
Cc1ccc(NC(=O)COC(=O)CNC(=O)C2CCCCC2)cc1S(=O)(=O)N(C)C | nt | nt | nt | nt | nt | -6
C[C@H]1[C@@H](Cc2cc(Cl)cc(Cl)c2)N(c2ccccc2)c2ccccc2CN1Cc1ccccc1 | nt | nt | nt | nt | nt | 39
CCN(CC)S(=O)(=O)c1ccc(C(=O)OCC(=O)Nc2ccc(-c3nc4ccc(C)cc4s3)cc2)cc1 | 1.6 | 151* | 0.7 | 28 | 33 | 75*
CN(C)c1ccc(N=Nc2ccccc2C(=O)OCC(=O)NC2CCCC2)cc1 | 1.2 | 10 | 0.4 | 29 | 59* | 20
COCCCNC(=O)C[C@@H]1C[C@@]2(C(=O)OC)CCCCC=C2N(Cc2ccco2)C1=O | nt | nt | nt | nt | nt | 5
CN1CCN(CC(=O)N2c3ccccc3C(C)(c3ccccc3)CC2(C)C)CC1 (centres undefined) | 6* | 11 | 1.1 | 11 | -8 | -5
CCc1ccc(NC(=O)c2cc(C)on2)cc1 | 5.8* | 200* | 0.4 | 17 | 61* | 26
COc1ccccc1N=Nc1nc(-c2ccccc2)c(-c2ccccc2)[nH]1 | 1.6 | -4 | 0.9 | -2 | 5 | -5
CCOC(=O)CSc1nc2cc(OC)ccc2cc1C#N | 8.1* | 173* | 1 | 42 | -1 | 67*
O=C(O)c1cccc(CN2C(=O)SC(Nc3ccccc3)C2=O)c1 (centres undefined) | 1.2 | 11 | 1.1 | 11 | -5 | 14
c1ccc(CSc2nnc(-c3cccs3)o2)cc1 | 4.6* | 106 | 0.9 | 1 | 12 | 8
CCc1ccc(-c2nc(-c3ccncc3)no2)cc1 | 3.4* | 168* | 0.6 | 18 | 43 | 23
CC(C)(C)OC(=O)NCCCCCNC(=O)c1[nH]cnc1C(=O)Nc1cc(Br)ccc1F | nt | nt | nt | nt | nt | 58*
Cn1c(Cl)cnc1C1CC(=O)c2cc(Cl)ccc2O1 (centres undefined) | 4.7* | -27 | 1 | 18 | 0 | -11
O=C(COC(=O)C(O)c1ccccc1)c1ccc2c(c1)OCCO2 (centres undefined) | 1.1 | 5 | 0.2 | 6 | 84* | -3
O=C(NC(c1ccc(-c2ccccc2)cc1)c1cnccn1)C1CCN(Cc2ccc3c(c2)OCO3)CC1 (centres undefined) | nt | nt | nt | nt | nt | 10
COn1c(SCc2ccccc2)nc2ccccc2c1=O | 1.2 | -5 | 1 | 14 | 0 | 69*
O=C1NC[C@H](CCCCN2C[C@H](Cc3ccccc3)N(CCc3ccc(O)cc3)C(=O)C2=O)N(CC2CCCCC2)C1=O | nt | nt | nt | nt | nt | -8
Oc1ccccc1-c1n[nH]c(-c2ccccc2O)n1 | nt | nt | nt | nt | nt | 60*
COc1ccc(-c2csc(NCc3ccco3)n2)cc1 | 6.2* | 158* | 0.3 | 23 | 72* | 17
Cc1noc(C)c1-c1ccc(C(=O)Nc2cccc(C(F)(F)F)c2)c2occc12 | nt | nt | nt | nt | nt | 6
CC1CCc2cc(F)ccc2N1C(=O)CCl (centres undefined) | 1.1 | 4 | 1.1 | 18 | -7 | 94*
COc1ccc(OC2(C)CCN(Cc3ccc(-c4ccccc4)o3)C2)cc1 (centres undefined) | nt | nt | nt | nt | nt | 4
CCc1nc2c(OCC(=O)C(C)(C)C)cccn2c1N(C)C(=O)COc1ccccc1 | nt | nt | nt | nt | nt | -5
S=c1[nH]nc(-c2cc3c(s2)-c2ccccc2CC3)o1 | 1.6 | 24 | 0.9 | 21 | 9 | -12
CCc1nc2ccc(C(=O)NCc3ccccc3OC)cn2c1N(C)Cc1ccc(N(C)C)cc1 | nt | nt | nt | nt | nt | -3
Cc1nc2c(-c3ccc(Cl)cc3)cnn2c(N)c1-c1ccc(F)cc1 | nt | nt | nt | nt | nt | 33
